The values below come from ChEMBL document CHEMBL2057162, “Synthesis and antitumor efficacy of a β-glucuronidase-responsive albumin-binding prodrug of doxorubicin” (J Med Chem, 2012).

Structures are written as SMILES.

Series [1] can be described thus: Antiproliferative activity against human NCI-H290 cells after 48 hrs by XTT assay. In kind it is functional, cell-based. The conditions noted are these: NCI-H290, 48 h. The essentials: (§1)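 Human H290, MDA-MB-231 and U87-MG and murine LLC tumour cell lines treated 48 h, with or without β-glucuronidase in the culture medium. IC50 derived from cell viability assays; highest tested dose 2 μM.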
(In general: Tetrazolium dyes change colour on reduction, which living cells bring about.)

For another series, the system named is MDA-MB-231. Kind of series: Antiproliferative activity against human MDA-MB-231 cells after 48 hrs by XTT assay. In kind it is functional, cell-based. The conditions noted are these: MDA-MB-231, 48 h. In outline:
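Human MDA-MB-231 tumour cells were exposed to drug for 48 h, with or without β-glucuronidase added to the culture medium. Viability read-out gave IC50 in nM. Highest prodrug concentration tested was 2 μM.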

Series [2] can be described thus: Antiproliferative activity against human U87MG cells after 48 hrs by XTT assay. The format is functional, cell-based, U-87MG ATCC. Conditions: U-87 MG. In outline:
as §1

Series [3] deals with Lewis lung carcinoma cell line. In words: Antiproliferative activity against mouse LLC cells after 48 hrs by XTT assay. In kind it is functional, cell-based. The essentials: as §1
Series [4] deals with Mus musculus. In words: Toxicity in C57BL/6 mouse xenografted with mouse LLC cells assessed as change in body weight at 13.7 umol/kg, iv administered on day 4 and day 11 after tumor transplantation measured on day 17. The format is organism-based. Conditions: in vivo. In outline: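 Subcutaneous murine LLC-bearing mice given two iv doses on days 4 and 11 after transplantation: 2 × 13.7 μmol/kg doxorubicin or 2 × 43.6 μmol/kg prodrug. Body weight change (%) and mortality recorded, 8 mice per group.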

Series [5] relates to Lewis lung carcinoma cell line. In words: Antitumor activity against mouse LLC cells xenografted in C57BL/6 mouse assessed as decrease in tumor volume at 13.7 umol/kg, iv administered on day 4 and day 11 after tumor transplantation measured on day 17. The format is functional. The essentials:
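Murine LLC tumours grown subcutaneously in mice. Two iv injections on days 4 and 11 after transplantation: doxorubicin 2 × 13.7 μmol/kg, glucuronide prodrugs 2 × 43.6 μmol/kg. T/C = mean relative tumour volume of treated group / mean relative tumour volume of control group. Minimal T/C reported with the day it was reached; 8 mice per group.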

Series [6] has as its system Mus musculus. In words: Nephrotoxicity in C57BL/6 mouse xenografted with mouse LLC cells at 13.7 umol/kg, iv administered on day 4 and day 11 after tumor transplantation measured on day 17 by hematoxylin eosin staining method. The format is toxicity, organism-based. Conditions: in vivo. In outline:
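Kidneys from LLC-bearing mice dosed iv on days 4 and 11 were sectioned and stained with hematoxylin eosin. Renal tissue examined microscopically alongside untreated controls.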

As to `COc1cccc2c1C(=O)c1c(O)c3c(c(O)c1C2=O)C[C@@](O)(C(=O)CO)C[C@@H]3O[C@H]1C[C@H](N)[C@H](O)[C@H](C)O1` [DOXORUBICIN], the IC50 came out at 0.32 µM in series [1], 0.34 µM with MDA-MB-231, 0.79 µM in series [2] and 0.207 µM in series [3]. Also, the values for the Activity in the series on Mus musculus [4] and in the series on Mus musculus [6] were -21% and “Toxic”, respectively. In addition, the T/C in series [5] is listed as 31%.

One may read the IC50 as the concentration at which inhibition is half-maximal. Read a low IC50 as inhibition by little substance. As a reminder, the T/C is the result in the treated group divided by that in the control group, in per cent.
